{"source": "ChEMBL document CHEMBL4028909", "about": "“Discovery of an Orally Bioavailable Benzofuran Analogue That Serves as a β-Amyloid Aggregation Inhibitor for the Potential Treatment of Alzheimer's Disease” (J Med Chem, 2018)", "key": {"[1]": {"tested_on": "Mus musculus", "assay": "Reversal of cognitive deficit in double APP/PS1 transgenic Alzheimer's disease mouse model assessed as increase in spatial memory function by measuring spontaneous alternation at 30 mg/kg, po qd administered for 8 weeks by Y maze test (reference value: 52.64 +/- 4.15%)", "type": "functional", "summary_of_the_method": "(§1)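 APP/PS1 double transgenic mice, 29 weeks old, dosed orally once daily at 30 or 100 mg/kg for eight weeks. Y-maze spontaneous alternation (%) was then measured against vehicle-treated mice, and mice were watched for apparent toxicity.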"}, "[2]": {"tested_on": "Mus musculus", "assay": "Reversal of cognitive deficit in double APP/PS1 transgenic Alzheimer's disease mouse model assessed as increase in spatial memory function by measuring spontaneous alternation at 100 mg/kg, po qd administered for 8 weeks by Y maze test (reference value: 52.64 +/- 4.15%)", "type": "functional", "summary_of_the_method": "as §1"}, "[3]": {"tested_on": "Mus musculus", "assay": "Toxicity in double APP/PS1 transgenic Alzheimer's disease mouse model at 30 to 100 mg/kg, po qd administered for 8 weeks", "type": "organism-based", "details": "in vivo, 1344 h", "summary_of_the_method": "as §1"}, "[4]": {"tested_on": "Mus musculus", "assay": "Antiamyloidogenic activity in po dosed double APP/PS1 transgenic Alzheimer's disease mouse model assessed as decrease in amyloid beta (1 to 40) levels in brain administered as qd for 8 weeks by sandwich ELISA", "type": "functional, organism-based", "summary_of_the_method": "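APP/PS1 mice, 29 weeks old, were dosed orally once daily for eight weeks at 30 or 100 mg/kg, with a vehicle group. Brain tissue was homogenized and amyloid fibrils were solubilized to monomers. Aβ1-40 and Aβ1-42 were then quantified by immunoassay with antibodies specific to monomeric Aβ.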"}, "[5]": {"tested_on": "Mus musculus", "assay": "AUC (infinity) in mouse at 3 mg/kg, iv", "type": "ADME, organism-based", "design": "dose 3 mg/kg, route intravenous, time infinity", "details": "in vivo", "summary_of_the_method": "(§2)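 Mice received a single dose of 3 mg/kg i.v. or 3, 10 or 30 mg/kg orally. Plasma concentration-time profiles were analysed for AUC from zero to infinity and to the last measured time (hr*ng/mL), Cmax (ng/mL, C0 after i.v.), Tmax and terminal half-life (hr), and oral bioavailability (%).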"}, "[6]": {"assay": "AUClast in mouse at 3 mg/kg, po", "type": "ADME, organism-based", "design": "dose 3 mg/kg, time 0 - last, route oral", "details": "in vivo", "summary_of_the_method": "as §2"}, "[7]": {"assay": "Oral bioavailability in mouse at 3 mg/kg", "type": "ADME, organism-based", "details": "in vivo", "summary_of_the_method": "as §2"}, "[8]": {"assay": "Terminal half life in mouse at 10 mg/kg, po", "type": "ADME, organism-based", "details": "in vivo, read-out: beta t1/2 (converted)", "summary_of_the_method": "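Mouse pharmacokinetics: single i.v. dose of 3 mg/kg, or oral doses of 3, 10 and 30 mg/kg. Plasma concentration–time curves gave T1/2 (terminal, hr), Tmax (hr), Cmax, AUC and bioavailability (%).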"}, "[9]": {"assay": "Oral bioavailability in mouse at 10 mg/kg", "type": "ADME, organism-based", "details": "in vivo", "summary_of_the_method": "as §2"}, "[10]": {"assay": "AUClast in mouse at 30 mg/kg, po", "type": "ADME, organism-based", "design": "dose 30 mg/kg, time 0 - last, route oral", "details": "in vivo", "summary_of_the_method": "as §2"}, "[11]": {"assay": "Oral bioavailability in mouse at 30 mg/kg", "type": "ADME, organism-based", "details": "in vivo", "summary_of_the_method": "as §2"}, "[12]": {"assay": "Half life in po dosed dog", "type": "ADME, organism-based, Canis lupus familiaris", "details": "in vivo"}, "[13]": {"assay": "Half life in po dosed monkey", "type": "ADME, organism-based, Macaca mulatta", "details": "rhesus monkey, in vivo"}, "[14]": {"assay": "Cmax in po dosed dog", "type": "ADME, organism-based, Canis lupus familiaris", "design": "route oral", "details": "in vivo"}, "[15]": {"assay": "Cmax in po dosed ICR mouse", "type": "ADME, organism-based", "design": "route oral", "details": "in vivo"}, "[16]": {"assay": "AUC in po dosed ICR mouse", "type": "ADME, organism-based", "details": "in vivo"}, "[17]": {"assay": "Oral bioavailability in dog", "type": "ADME, organism-based, Canis lupus familiaris", "details": "in vivo"}, "[18]": {"assay": "Ratio of AUC in ICR mouse brain to AUC in ICR mouse plasma at 10 mg/kg, po measured at 1 hr", "type": "ADME, organism-based", "details": "read-out: Ratio AUC", "summary_of_the_method": "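ICR mice (n=3) given a single oral dose of 10 mg/kg. Brain and plasma were sampled over nine hours, at 0.333, 1, 3, 6 and 9 h. Kp was calculated as AUC_brain/AUC_plasma.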"}, "[19]": {"molecular_target": "Cytochrome P450 2D6 (Homo sapiens, UniProt P10635)", "sequence (P10635 whole entry)": "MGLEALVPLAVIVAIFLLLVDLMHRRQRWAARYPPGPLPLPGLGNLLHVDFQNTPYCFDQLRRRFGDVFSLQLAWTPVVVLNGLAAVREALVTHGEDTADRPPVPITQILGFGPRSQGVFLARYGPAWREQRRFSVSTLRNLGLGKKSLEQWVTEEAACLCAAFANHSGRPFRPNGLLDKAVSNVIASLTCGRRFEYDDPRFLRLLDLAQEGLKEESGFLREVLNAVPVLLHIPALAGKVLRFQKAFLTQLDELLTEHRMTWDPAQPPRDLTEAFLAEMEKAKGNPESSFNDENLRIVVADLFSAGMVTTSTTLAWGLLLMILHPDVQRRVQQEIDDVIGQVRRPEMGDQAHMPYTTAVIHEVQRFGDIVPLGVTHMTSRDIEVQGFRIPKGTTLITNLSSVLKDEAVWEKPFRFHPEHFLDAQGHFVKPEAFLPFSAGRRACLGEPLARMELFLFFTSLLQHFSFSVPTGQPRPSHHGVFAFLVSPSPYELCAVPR", "assay": "Inhibition of CYP2D6 in human liver microsomes preincubated for 5 mins followed by addition of NADPH generating system measured after 20 mins by LC-MS/MS analysis", "type": "ADME", "summary_of_the_method": "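Inhibition of each CYP isozyme (1A2, 2A6, 2C8, 2C9, 2C19, 2D6, 3A4) was measured in human liver microsomes. IC50 values were reported in μM.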"}}, "data": [{"smiles": "COCCCc1ccc2oc(-c3ccc(OC)c(OC)c3)cc2c1", "values": [{"measurement": "Activity", "setting": "[1]", "value": 63.73, "unit": "%"}, {"measurement": "Activity", "setting": "[2]", "value": 63.93, "unit": "%"}, {"measurement": "Activity", "setting": "[3]", "value": "Non-Toxic"}, {"measurement": "Activity", "setting": "[4]", "value": "Dose-dependent effect"}, {"measurement": "AUC", "setting": "[5]", "value": 1325.1, "unit": "ng·h/mL"}, {"measurement": "AUC(0-t)", "setting": "[6]", "value": 246, "unit": "ng·h/mL"}, {"measurement": "bioavailability", "setting": "[7]", "value": 21.4, "unit": "%"}, {"measurement": "half-life", "setting": "[8]", "value": 1.6, "unit": "h"}, {"measurement": "bioavailability", "setting": "[9]", "value": 51.9, "unit": "%"}, {"measurement": "AUC(0-t)", "setting": "[10]", "value": 10400, "unit": "ng·h/mL"}, {"measurement": "bioavailability", "setting": "[11]", "value": 79.1, "unit": "%"}, {"measurement": "half-life", "setting": "[12]", "value": 1.4, "unit": "h"}, {"measurement": "half-life", "setting": "[13]", "value": 12.9, "unit": "h"}, {"measurement": "Cmax", "setting": "[14]", "value": 1610, "unit": "ng/mL"}, {"measurement": "Cmax", "setting": "[15]", "value": 944, "unit": "ng/mL"}, {"measurement": "AUC", "setting": "[16]", "value": 13200, "unit": "ng·h/mL"}, {"measurement": "bioavailability", "setting": "[17]", "value": 25, "unit": "%"}, {"measurement": "Kp at 1 h", "setting": "[18]", "value": 1.5}, {"measurement": "IC50", "setting": "[19]", "value": "> 50", "unit": "µM"}]}]}
